Experimental data reported in ChEMBL document CHEMBL2331439 (J Med Chem, 2013).

Key:
[1] = target: Serine/threonine-protein kinase MARK2 (Homo sapiens) (UniProt Q7KZI7); test: Inhibition of recombinant MARK2 (unknown origin) at 5 uM by FRET-based Z'-LYTE assay
Outline: (§1)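 Single-point panel screen at 5 μM in duplicate. ATP is at the apparent Km of each kinase, and the Z'-LYTE FRET peptide substrate is used. Each point has two control wells: a protease control for interference with development and a fluorescence control for interference with the FRET read-out. Values above 100% are treated as maximal inhibition and values below 0% as none.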

[2] = target: Serine/threonine-protein kinase Nek1 (Homo sapiens) (UniProt Q96PY6); test: Inhibition of recombinant NEK1 (unknown origin) at 5 uM by FRET-based Z'-LYTE assay; outline: as §1
Serine/threonine-protein kinase Nek1 (Homo sapiens), sequence (Q96PY6 whole entry): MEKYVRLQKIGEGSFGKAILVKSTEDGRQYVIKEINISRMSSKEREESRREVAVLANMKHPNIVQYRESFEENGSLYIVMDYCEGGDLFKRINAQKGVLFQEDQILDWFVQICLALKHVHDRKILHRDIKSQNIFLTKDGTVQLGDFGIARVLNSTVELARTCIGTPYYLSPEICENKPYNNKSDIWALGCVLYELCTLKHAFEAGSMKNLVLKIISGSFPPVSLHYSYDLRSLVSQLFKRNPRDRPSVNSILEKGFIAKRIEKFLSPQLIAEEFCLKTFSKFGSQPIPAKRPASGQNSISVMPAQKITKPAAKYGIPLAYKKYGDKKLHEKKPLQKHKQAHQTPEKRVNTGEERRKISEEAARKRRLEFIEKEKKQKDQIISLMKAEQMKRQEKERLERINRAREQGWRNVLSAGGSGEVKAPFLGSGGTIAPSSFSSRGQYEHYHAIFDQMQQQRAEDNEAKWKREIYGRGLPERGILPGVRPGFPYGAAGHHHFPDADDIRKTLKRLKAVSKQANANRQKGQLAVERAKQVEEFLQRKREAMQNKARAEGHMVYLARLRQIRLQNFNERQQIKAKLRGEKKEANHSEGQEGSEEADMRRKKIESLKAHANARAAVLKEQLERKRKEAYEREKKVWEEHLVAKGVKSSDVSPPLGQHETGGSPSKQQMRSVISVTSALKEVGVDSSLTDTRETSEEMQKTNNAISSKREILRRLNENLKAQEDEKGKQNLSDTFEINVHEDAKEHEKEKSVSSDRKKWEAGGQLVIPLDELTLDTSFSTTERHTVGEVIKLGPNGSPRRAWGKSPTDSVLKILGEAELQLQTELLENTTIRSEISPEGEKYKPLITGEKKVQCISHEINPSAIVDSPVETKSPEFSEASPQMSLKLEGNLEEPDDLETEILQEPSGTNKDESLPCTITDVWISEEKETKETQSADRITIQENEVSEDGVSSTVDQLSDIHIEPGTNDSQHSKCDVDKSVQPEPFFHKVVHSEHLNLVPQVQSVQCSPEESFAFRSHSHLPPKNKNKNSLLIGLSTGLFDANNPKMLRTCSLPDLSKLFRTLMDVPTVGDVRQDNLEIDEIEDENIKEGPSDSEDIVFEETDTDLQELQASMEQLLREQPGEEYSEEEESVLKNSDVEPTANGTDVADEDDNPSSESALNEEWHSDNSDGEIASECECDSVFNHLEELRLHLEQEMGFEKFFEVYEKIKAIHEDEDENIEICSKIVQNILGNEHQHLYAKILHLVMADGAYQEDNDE

[3] = target: Tyrosine-protein kinase Lck (Homo sapiens) (UniProt P06239); test: Inhibition of recombinant LCK (unknown origin) at 5 uM by FRET-based Z'-LYTE assay; outline: as §1
Tyrosine-protein kinase Lck (Homo sapiens), sequence (P06239 2-509 limits assumed): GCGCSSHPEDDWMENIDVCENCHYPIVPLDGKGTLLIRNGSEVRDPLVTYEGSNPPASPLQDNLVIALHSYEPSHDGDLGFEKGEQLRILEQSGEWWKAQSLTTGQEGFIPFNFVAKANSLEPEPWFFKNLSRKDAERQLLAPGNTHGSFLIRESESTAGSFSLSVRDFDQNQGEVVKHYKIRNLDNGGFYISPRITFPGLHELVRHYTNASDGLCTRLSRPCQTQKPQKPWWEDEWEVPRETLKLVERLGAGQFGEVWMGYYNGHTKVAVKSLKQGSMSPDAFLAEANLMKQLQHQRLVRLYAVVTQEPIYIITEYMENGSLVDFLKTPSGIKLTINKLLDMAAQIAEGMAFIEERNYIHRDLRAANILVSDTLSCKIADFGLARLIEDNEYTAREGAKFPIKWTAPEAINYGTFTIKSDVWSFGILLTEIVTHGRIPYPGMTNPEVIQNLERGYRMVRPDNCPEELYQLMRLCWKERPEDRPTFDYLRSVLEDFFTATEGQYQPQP

[4] = target: Hepatocyte growth factor receptor (Homo sapiens) (UniProt P08581); test: Inhibition of recombinant MET (unknown origin) at 5 uM by FRET-based Z'-LYTE assay; outline: as §1
[5] = target: 3-phosphoinositide-dependent protein kinase 1 (Homo sapiens) (UniProt O15530); test: Inhibition of recombinant PDK1 (unknown origin) at 5 uM by FRET-based Z'-LYTE assay; outline: as §1
[6] = target: AMP-activated protein kinase (AMPK) alpha-1/beta-1/gamma-1 (Homo sapiens) (UniProt P54619+Q9Y478+Q13131); test: Inhibition of recombinant AMPK A1/B1/G1 (unknown origin) at 5 uM by FRET-based Z'-LYTE assay; format: protein-complex assay; outline: as §1
[7] = target: Receptor-type tyrosine-protein kinase FLT3 (Homo sapiens) (UniProt P36888); test: Inhibition of recombinant FLT3 (unknown origin) at 5 uM by FRET-based Z'-LYTE assay; outline: as §1
Receptor-type tyrosine-protein kinase FLT3 (Homo sapiens), sequence (P36888 whole entry): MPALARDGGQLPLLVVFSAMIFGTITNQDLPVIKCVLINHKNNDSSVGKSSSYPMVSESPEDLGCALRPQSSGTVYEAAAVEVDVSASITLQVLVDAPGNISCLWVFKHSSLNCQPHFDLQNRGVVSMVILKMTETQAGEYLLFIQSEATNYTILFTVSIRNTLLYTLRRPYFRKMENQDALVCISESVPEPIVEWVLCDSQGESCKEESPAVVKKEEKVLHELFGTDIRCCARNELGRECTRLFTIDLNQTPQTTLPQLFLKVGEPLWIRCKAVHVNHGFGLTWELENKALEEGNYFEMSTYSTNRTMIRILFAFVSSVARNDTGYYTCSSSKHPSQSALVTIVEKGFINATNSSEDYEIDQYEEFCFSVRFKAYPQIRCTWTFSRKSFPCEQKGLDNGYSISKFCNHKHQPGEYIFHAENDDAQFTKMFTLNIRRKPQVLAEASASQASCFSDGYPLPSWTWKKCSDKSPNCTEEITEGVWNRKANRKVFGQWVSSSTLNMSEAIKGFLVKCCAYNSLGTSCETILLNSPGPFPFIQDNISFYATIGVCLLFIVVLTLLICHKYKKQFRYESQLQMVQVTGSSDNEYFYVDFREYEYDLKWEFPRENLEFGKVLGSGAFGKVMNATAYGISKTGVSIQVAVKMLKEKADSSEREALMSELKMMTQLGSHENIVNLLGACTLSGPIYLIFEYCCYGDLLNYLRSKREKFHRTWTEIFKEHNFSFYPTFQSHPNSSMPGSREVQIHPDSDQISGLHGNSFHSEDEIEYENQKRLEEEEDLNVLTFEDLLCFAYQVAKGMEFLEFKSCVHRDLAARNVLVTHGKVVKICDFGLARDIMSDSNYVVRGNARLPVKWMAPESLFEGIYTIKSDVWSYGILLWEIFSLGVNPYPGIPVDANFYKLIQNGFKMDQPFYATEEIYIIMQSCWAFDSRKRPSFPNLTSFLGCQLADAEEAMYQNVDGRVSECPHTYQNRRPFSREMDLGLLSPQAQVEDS

[8] = target: High affinity nerve growth factor receptor (Homo sapiens) (UniProt P04629); test: Inhibition of recombinant NTRK1 (unknown origin) at 5 uM by FRET-based Z'-LYTE assay; outline: as §1
[9] = target: Casein kinase I isoform gamma-2 (Homo sapiens) (UniProt P78368); test: Inhibition of recombinant CSNK1G2 (unknown origin) at 5 uM by FRET-based Z'-LYTE assay; outline: as §1
Casein kinase I isoform gamma-2 (Homo sapiens), sequence (P78368 whole entry, looked up, canonical isoform): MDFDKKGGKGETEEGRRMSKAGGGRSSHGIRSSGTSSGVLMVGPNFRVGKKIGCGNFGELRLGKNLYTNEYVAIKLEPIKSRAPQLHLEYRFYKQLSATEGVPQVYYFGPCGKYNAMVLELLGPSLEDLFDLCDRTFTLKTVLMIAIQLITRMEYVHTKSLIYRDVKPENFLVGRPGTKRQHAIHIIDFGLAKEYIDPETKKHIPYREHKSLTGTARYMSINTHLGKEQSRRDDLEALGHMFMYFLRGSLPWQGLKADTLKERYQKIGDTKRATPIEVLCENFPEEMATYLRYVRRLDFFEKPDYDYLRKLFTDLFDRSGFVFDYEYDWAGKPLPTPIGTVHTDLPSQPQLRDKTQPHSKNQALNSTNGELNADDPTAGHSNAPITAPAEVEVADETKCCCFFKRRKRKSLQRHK

[10] = target: Ribosomal protein S6 kinase alpha-3 (Homo sapiens) (UniProt P51812); test: Inhibition of recombinant RPS6KA3 (unknown origin) at 5 uM by FRET-based Z'-LYTE assay
Outline: (§2)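 Z'-LYTE FRET peptide (coumarin/fluorescein) phosphorylation was followed by protease development. Wells included a protease control for interference with development and a fluorescence control for interference with the FRET read. Values above 100% or below 0% were treated as maximal or no inhibition.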

[11] = target: Cyclin-dependent kinase 1/cyclin B1 (Homo sapiens) (UniProt P06493+P14635); test: Inhibition of recombinant CDK1/cyclin B (unknown origin) at 5 uM by FRET-based Z'-LYTE assay; format: protein-complex assay; outline: as §1
Cyclin-dependent kinase 1/cyclin B1 (Homo sapiens), sequence (P06493 whole entry, looked up): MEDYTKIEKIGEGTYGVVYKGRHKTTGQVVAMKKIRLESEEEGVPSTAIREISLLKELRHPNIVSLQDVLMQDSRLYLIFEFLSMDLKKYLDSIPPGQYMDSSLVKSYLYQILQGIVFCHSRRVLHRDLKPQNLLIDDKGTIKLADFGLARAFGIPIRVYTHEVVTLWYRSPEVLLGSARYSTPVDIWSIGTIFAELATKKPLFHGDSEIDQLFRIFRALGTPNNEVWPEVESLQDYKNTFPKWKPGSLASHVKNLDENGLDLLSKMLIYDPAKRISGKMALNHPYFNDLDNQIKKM
Cyclin-dependent kinase 1/cyclin B1 (Homo sapiens), sequence (P14635 whole entry, looked up): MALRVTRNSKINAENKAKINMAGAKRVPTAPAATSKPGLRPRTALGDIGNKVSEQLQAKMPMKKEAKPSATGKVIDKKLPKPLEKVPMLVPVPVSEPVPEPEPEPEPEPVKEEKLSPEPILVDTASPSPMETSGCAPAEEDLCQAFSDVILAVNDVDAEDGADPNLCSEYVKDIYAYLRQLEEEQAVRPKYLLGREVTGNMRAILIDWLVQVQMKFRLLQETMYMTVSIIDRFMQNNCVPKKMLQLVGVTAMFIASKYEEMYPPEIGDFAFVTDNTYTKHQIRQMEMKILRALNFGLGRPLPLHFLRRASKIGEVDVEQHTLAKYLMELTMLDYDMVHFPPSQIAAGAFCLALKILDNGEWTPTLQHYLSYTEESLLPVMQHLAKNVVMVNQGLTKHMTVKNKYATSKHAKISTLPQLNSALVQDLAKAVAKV

[12] = target: Dual specificity tyrosine-phosphorylation-regulated kinase 3 (Homo sapiens) (UniProt O43781); test: Inhibition of recombinant DYRK3 (unknown origin) at 5 uM by FRET-based Z'-LYTE assay; outline: as §1
[13] = target: Mitogen-activated protein kinase 14 (Homo sapiens, UniProt Q16539); test: Inhibition of recombinant MAPK14 (unknown origin) by FRET-based Z'-LYTE assay
[14] = target: Tyrosine-protein kinase SYK (Homo sapiens) (UniProt P43405); test: Inhibition of recombinant SYK (unknown origin) at 5 uM by FRET-based Z'-LYTE assay; outline: as §2
[15] = target: CDK9/cyclin T1 (Homo sapiens) (UniProt O60563+P50750); test: Inhibition of recombinant CDK9/cyclin T1 (unknown origin) at 5 uM after 1 hr by FRET-based adapta assay; format: protein-complex assay
Outline: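 After inhibitor and all reaction components are added, the reaction runs for 1 h. ADP formed by the kinase displaces an antibody-tracer complex, so reduced ADP gives a high TR-FRET signal. Inhibition is calculated against a control.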

[16] = target: Inhibitor of nuclear factor kappa-B kinase subunit beta (Homo sapiens) (UniProt O14920); test: Inhibition of recombinant IKBKB (unknown origin) at 5 uM by FRET-based Z'-LYTE assay; outline: as §1
[17] = target: Serine/threonine-protein kinase PAK 4 (Homo sapiens) (UniProt O96013); test: Inhibition of recombinant PAK4 (unknown origin) at 5 uM by FRET-based Z'-LYTE assay; outline: as §1
Serine/threonine-protein kinase PAK 4 (Homo sapiens), sequence (O96013 whole entry, looked up): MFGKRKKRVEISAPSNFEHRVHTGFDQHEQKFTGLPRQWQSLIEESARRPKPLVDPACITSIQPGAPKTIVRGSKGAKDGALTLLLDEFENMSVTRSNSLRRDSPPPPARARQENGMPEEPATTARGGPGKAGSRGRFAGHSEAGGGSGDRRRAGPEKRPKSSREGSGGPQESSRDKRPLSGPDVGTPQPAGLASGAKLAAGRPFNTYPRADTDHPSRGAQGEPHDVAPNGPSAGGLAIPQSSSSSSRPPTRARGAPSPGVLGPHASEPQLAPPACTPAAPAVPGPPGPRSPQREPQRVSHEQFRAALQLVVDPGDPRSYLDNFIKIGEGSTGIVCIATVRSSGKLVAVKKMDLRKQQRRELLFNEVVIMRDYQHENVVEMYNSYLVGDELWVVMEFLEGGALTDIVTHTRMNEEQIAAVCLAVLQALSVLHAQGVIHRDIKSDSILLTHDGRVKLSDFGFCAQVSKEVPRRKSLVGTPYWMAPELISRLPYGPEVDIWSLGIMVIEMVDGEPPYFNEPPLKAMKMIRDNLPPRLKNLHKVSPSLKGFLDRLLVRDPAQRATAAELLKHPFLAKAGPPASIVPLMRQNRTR

[18] = target: Ribosomal protein S6 kinase beta-1 (Homo sapiens, UniProt P23443); test: Inhibition of recombinant RPS6K1 (unknown origin) by FRET-based Z'-LYTE assay
Ribosomal protein S6 kinase beta-1, sequence (P23443 whole entry): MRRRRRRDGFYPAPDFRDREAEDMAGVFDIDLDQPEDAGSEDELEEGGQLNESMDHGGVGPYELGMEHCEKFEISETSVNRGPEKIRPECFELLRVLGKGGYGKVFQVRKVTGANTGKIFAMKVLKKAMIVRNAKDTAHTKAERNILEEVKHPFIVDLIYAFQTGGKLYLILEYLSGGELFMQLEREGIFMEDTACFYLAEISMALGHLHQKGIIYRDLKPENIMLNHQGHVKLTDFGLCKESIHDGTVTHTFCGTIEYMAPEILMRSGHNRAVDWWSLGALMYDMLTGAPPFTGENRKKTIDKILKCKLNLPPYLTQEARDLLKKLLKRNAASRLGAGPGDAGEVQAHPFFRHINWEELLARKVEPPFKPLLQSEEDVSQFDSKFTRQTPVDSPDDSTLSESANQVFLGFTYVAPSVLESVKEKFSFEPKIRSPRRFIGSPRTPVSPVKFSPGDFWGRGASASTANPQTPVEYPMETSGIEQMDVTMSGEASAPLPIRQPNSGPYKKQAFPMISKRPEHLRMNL

inhibition [1]: 22% | inhibition [2]: 102% | inhibition [3]: 13% | inhibition [4]: 75% | inhibition [5]: 54% | inhibition [6]: 95% | inhibition [7]: 69% | inhibition [8]: 25% | inhibition [9]: 12% | inhibition [10]: 77% | inhibition [11]: 24% | inhibition [12]: 48% | IC50 [13]: 35 µM | inhibition [14]: 45% | inhibition [15]: 26% | inhibition [16]: 107% | inhibition [17]: 18% | IC50 [18]: 1.4 µM
SMILES: O=C1/C(=C/c2ccccn2)CNC/C1=C\c1ccccn1
